Reference: ChEMBL document CHEMBL4000155, “Synthesis and Antileukemic Activities of Piperlongumine and HDAC Inhibitor Hybrids against Acute Myeloid Leukemia Cells” (J Med Chem, 2016)
Activity calls are given as the source filed them. The rule behind the calls is not given here.

Legend:
[1] = tested on: U-937; experiment: Induction of DNA damage in p53 null human U937 cells at 2 uM after 20 hrs in presence of SAHA by SYBR gold staining based alkaline comet assay; format: functional, cell-based
Procedure, shortened: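 U937 cells treated 20 h with SAHA and PL alone or combined (16 h for hybrids). Alkaline single-cell gel electrophoresis, SYBR Gold staining, microscopy. Median % DNA in tail from 4 replicate gels ± s.e.m.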

[2] = target: T1, Protein deacetylase HDAC6 (Homo sapiens) (UniProt Q9UBN7); experiment: Effect on SAHA-induced HDAC6 inhibition in p53 null human U937 cells assessed as hyper acetylation of alpha tubulin at 1 uM after 4 hrs by Western blot analysis; format: cell-based
T1 sequence (whole entry): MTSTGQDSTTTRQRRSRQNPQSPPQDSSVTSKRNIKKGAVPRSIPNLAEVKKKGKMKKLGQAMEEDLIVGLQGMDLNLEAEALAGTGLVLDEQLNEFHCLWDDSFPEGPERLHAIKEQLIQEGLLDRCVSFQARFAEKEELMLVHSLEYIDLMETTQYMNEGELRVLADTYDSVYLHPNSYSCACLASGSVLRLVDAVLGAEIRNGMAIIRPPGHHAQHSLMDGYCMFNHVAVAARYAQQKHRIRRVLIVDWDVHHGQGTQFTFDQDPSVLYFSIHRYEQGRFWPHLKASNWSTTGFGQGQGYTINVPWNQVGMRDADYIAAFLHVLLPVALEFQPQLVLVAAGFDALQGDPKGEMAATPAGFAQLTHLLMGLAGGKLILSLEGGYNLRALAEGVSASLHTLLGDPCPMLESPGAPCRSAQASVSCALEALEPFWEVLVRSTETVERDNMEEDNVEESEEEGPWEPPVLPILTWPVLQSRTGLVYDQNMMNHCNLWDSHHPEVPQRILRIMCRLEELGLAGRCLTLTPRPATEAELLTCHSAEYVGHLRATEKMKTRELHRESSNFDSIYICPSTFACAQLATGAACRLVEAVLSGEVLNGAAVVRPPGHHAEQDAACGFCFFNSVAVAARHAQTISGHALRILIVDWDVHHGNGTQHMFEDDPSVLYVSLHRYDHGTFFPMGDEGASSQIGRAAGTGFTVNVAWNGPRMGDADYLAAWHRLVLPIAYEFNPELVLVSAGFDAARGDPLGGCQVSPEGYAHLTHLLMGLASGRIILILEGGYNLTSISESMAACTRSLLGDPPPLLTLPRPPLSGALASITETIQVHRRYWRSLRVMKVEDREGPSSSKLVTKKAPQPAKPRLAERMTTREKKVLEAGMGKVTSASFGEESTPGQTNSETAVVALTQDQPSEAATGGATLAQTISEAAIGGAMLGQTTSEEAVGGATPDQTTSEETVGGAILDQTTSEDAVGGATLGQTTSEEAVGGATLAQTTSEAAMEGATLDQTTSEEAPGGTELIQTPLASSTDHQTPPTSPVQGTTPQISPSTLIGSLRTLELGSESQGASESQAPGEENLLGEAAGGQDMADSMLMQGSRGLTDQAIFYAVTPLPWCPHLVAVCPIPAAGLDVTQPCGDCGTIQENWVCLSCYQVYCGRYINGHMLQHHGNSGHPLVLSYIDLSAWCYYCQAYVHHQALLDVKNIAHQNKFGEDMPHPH
Procedure, shortened: (§1)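 U937 cells treated at 1 μM for 4 h. Whole-cell lysates run on SDS-PAGE, transferred to PVDF and immunoblotted for acetyl-histone H4, histone H4, acetyl-α-tubulin and β-actin.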

[3] = organism: Homo sapiens; experiment: Effect on SAHA-induced HDAC inhibition in p53 null human U937 cells assessed as hyper acetylation of histone H4 at 1 uM after 4 hrs by Western blot analysis; format: cell-based; procedure, shortened: as §1
[4] = tested on: U-937; experiment: Antiproliferative activity against p53 null human U937 cells after 72 hrs in presence of SAHA by MTT assay; format: functional, cell-based; details: U-937, 72 h
Procedure, shortened: (§2)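 AML cell lines grown in RPMI 1640 with 10% FBS (20% for MOLM-13), 2 mM L-glutamine and penicillin/streptomycin at 37 °C, 5% CO2. Ara-C-resistant HL-60 and CMK sublines came from stepwise cytarabine selection and were kept in 600 nM or 300 nM cytarabine respectively. Cells were treated 72 h. MTT 0.05 mg/mL, 3 h at 37 °C, DMSO solubilization, absorbance at 570 nm. IC50 given ± SEM.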

[5] = tested on: HL-60; experiment: Antiproliferative activity against Ara-C resistant human HL60 cells after 72 hrs in presence of SAHA by MTT assay; format: functional, cell-based; details: HL-60, 72 h; procedure, shortened: as §2
[6] = tested on: U-937; experiment: Induction of apoptosis in p53 null human U937 cells assessed as PARP-1 cleavage at 2 uM after 24 hrs in presence of SAHA by Western blot analysis; format: functional, cell-based
Procedure, shortened: (§3)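 U937 cells exposed for 24 h. Lysates with protease/phosphatase inhibitors were separated by SDS-PAGE, transferred to PVDF and probed for PARP and cleaved caspase-3, with β-actin as loading control.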

[7] = tested on: U-937; experiment: Effect on SAHA-induced apoptosis in p53 null human U937 cells assessed as increase in Bim EL expression level by measuring ratio of Bim EL to beta-actin level at 2 uM after 24 hrs by Western blot analysis relative to control; format: functional
Procedure, shortened: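 U937 cells treated 24 h, alone or PL+SAHA. Whole-cell lysates (protease/phosphatase inhibitors) immunoblotted for γH2AX, CHK1, RAD51, Bim and XIAP. Band densitometry normalised to β-actin, then expressed as fold change relative to the untreated control.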

[8] = tested on: U-937; experiment: Upregulation of Rad51 protein expression in p53 null human U937 cells assessed as ratio of Rad51 to beta-actin level at 2 uM after 24 hrs by Western blot analysis relative to control
[9] = tested on: CMK; experiment: Antiproliferative activity against human CMK cells after 72 hrs in presence of SAHA by MTT assay; format: functional, cell-based; procedure, shortened: as §2
[10] = tested on: U-937; experiment: Induction of apoptosis in p53 null human U937 cells assessed as caspase 3 cleavage after 24 hrs by Western blot analysis; format: functional, cell-based; procedure, shortened: as §3
[11] = Chemical stability of the compound in pH 7.4 phosphate buffer at 50 uM incubated up to 4 hrs in presence of GSH by HPLC analysis; format: physicochemical; details: pH 7.4, 4 h
Procedure, shortened: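 Compound at 50 μM incubated with or without 5 mM GSH in phosphate buffer pH 7.4 at 37 °C for up to 4 h. Mixtures analysed by HPLC with water/0.1% formic acid/10% methanol versus 0.1% formic acid in acetonitrile, 0.5 mL/min, 10–80% B gradient over 18 min.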

[12] = tested on: U-937; experiment: Induction of apoptosis in p53 null human U937 cells at 4 uM after 24 hrs by annexin V-FITC/PI staining based flow cytometry; format: functional
Procedure, shortened: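 Human U937 AML cells (p53 null) in RPMI 1640 with 10% FBS, 2 mM L-glutamine, penicillin/streptomycin, 37 °C, 5% CO2. Exposed 24 h to compound alone or with SAHA; vehicle DMSO < 0.1% v/v. Annexin V-FITC/PI staining and flow cytometry, reported as % Annexin V+ cells. Three independent experiments in triplicate; one representative shown. EC50 taken as concentration giving 50% Annexin V+ cells versus vehicle.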

Activity [2] | IC50 [4] | IC50 [5] | Stability [11] | SMILES | Activity [1] | Activity [3] | Activity [6] | Ratio [7] | Ratio [8] | IC50 [9] | Activity [10] | Activity [12]
inactive | 767 nM | 1130 nM |  | COc1cc(/C=C/C(=O)N2CCC=CC2=O)cc(OC)c1OC [PIPLARTINE] | Active | inactive | Active | 1.8 | 1.4 | 613 nM |  | 
 |  |  | Stable | COc1cc(/C=C/C(=O)N2CCC=CC2=O)cc(OC)c1OCCCCCCC(=O)NO |  |  |  |  |  |  | Dose-dependent effect | 88.5%
